Hits are enriched below; roughly 2.2% of the tested compounds scored in any of these assays.
FLuc inh counter: firefly luciferase enzyme inhibitors, primary screen, artefact control for luciferase-based inhibitor screens, biochemical, luminescence, ATPLite. Luciferin 4-monooxygenase (Photinus pyralis), P08659. 10 min. inhibition, % at 10 µM. hit rate 1.5% among 200,000;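 active = inhibition above about 50% when tested at 10 µM, limit read from the data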
Target sequence (P08659 whole entry, looked up): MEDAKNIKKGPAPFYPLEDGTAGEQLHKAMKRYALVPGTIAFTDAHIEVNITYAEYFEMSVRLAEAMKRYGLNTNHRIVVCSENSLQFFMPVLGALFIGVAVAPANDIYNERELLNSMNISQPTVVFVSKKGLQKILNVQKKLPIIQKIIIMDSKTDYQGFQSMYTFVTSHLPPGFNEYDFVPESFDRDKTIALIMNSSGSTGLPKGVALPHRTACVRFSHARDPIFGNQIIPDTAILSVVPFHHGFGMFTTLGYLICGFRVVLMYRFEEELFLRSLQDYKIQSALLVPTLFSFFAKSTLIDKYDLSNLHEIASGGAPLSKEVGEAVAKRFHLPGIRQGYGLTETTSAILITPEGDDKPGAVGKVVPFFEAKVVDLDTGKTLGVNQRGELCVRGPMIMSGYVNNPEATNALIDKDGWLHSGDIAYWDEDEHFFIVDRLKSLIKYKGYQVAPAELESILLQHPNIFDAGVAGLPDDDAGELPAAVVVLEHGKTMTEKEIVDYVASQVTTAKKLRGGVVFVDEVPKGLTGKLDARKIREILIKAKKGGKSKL
C8 TRAIL sens: viability loss with TRAIL in NB7+C8 cells, primary screen, TRAIL sensitizer project, cell-based, ATPlite luminescence. inhibition (viability loss, TRAIL sensitization), % at 10 µM. hit rate 1% among 360,000. AID 624354, 2012;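 active = compounds causing at least 50% loss of cell viability in the single-dose screen, relative to plate controls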
NF-kB expr up: activators of NF-kB expression in neurons, primary screen, cell-based, HTS | human neuronal cells, NF-kB reporter expression; active compounds read high | fold change at 12.5 µM | hit rate 1.6% among 190,000 | AID 1239, 2008; in the data active = fold change above about 3.3
APP 5'UTR act: activators of APP 5'UTR luciferase reporter, primary screen, SH-SY5Y cells; SH-SY5Y APP 5'UTR luciferase reporter, luminescence; zero percent = DMSO vehicle wells; activation, % at 2 µM; hit rate 1% among 190,000;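 active = activation above a set limit, based on mean plus 3 SD of controls, cut at about 140% in these data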
PPC-1+TRAIL kill: compounds killing PPC-1 cancer cells with TRAIL present, primary screen, TRAIL potentiator project, ATPLite luminescence, uHTS; PPC-1 cells + TRAIL, ATPLite viability luminescence; cell killing (% activity), % at 4 µM or 5 µM; hit rate 0.41% among 220,000;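 active = cell killing above 50% in the first pass at 4 µM, then a duplicate retest at 5 µM averaging 50% or more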;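 also: plate controls were cells with TRAIL plus DMSO for no effect and medium-only wells lacking cells for full effect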
FLuc stim CS: FLuc activators, initial screening, artefact control for FLuc-dependent activation tests, biochemical, ATPlite luminescence; Luciferin 4-monooxygenase (Photinus pyralis), P08659; ATPlite luciferase biochemical, 10 min; 0 = ATP-free wells, 1 = DMSO control; activation factor at 10 µM; 200,000 tested, under 10 active;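 active = luciferase activation factor, scaled between plate controls, of at least 2 with compound at 10 µM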
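Assay system: Luciferase/luciferin detection reagent, cell-free biochemical luciferase assay / Read-out: luciferase activation / Benchmarks: No-ATP low control, compound-free enzyme-plus-ATP high control / Medium: PBS buffer for ATP / Detection: luminescence measurement of luciferase light output / Schedule: 10 min at ambient temperature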
Active calls of the source: *; x = no result given.

SMILES | FLuc inh counter | C8 TRAIL sens | NF-kB expr up | APP 5'UTR act | PPC-1+TRAIL kill | FLuc stim CS
O=C(c1cc(-c2ccc(F)cc2)on1)N1CCCC1 | 63.8* | 36.4 | 3.53* | 79.7 | 32.3 | 0.4
N/C(=N\OC(=O)/C=C/c1ccccc1)c1cccnc1 | 81.3* | -4.2 | 1.01 | 55.2 | 48.4 | 0.2
CCOc1ccc(NS(=O)(=O)c2ccc(C(=O)NCC(c3ccco3)N3CCCCC3)cc2)cc1 (stereo unspecified) | x | -5.3 | x | x | x | x
CN(C)c1ccc(N=Cc2nc(-c3ccccc3)oc2OC(=O)c2ccccc2)cc1 | 1.1 | 9.2 | 2.04 | 155.2* | 15.9 | 1
Cn1cc([N+](=O)[O-])c(C(=O)Nc2ccc(C3CCCCC3)cc2)n1 | 13.9 | 60.9* | 3.74* | 26.6 | 46.0 | 0.9
COc1ccc2nc(NC(=O)CSc3nnnn3C)sc2c1 | 15.9 | -3.7 | 2.18 | 59.9 | 7.8 | 0.8
c1ccc2oc(C3=NNC(=NC4CC4)SC3)cc2c1 | 78.7* | 34.0 | 2.44 | x | 15.2 | 0.2
Cc1ccn2c(NC(=O)c3ccccc3)c(-c3ccccc3)nc2c1 | x | -9.5 | x | x | x | x
CC(NC(=O)C1CCCN(S(=O)(=O)c2cccs2)C1)c1ccccc1 (stereo unspecified) | 1.2 | -15.2 | 0.9 | 1.0 | -7.4 | 1
Cc1cccc(S(=O)(=O)NC(=O)C2(C)CCN2C(=O)c2ccccc2)c1 (stereo unspecified) | x | -0.4 | x | x | x | x
O=C(Oc1c(CN2CCOCC2)cc(Cl)c2cccnc12)c1ccccc1Cl | -4.2 | 54.4* | 1.69 | -53.1 | 10.0 | 1
NS(=O)(=O)c1cccc(NC(=O)/C=C/c2cccs2)c1 | 73.2* | 31.9 | x | 38.0 | 42.0 | 0.3
COc1ccc(CCC(=O)N(C)CC(=O)Nc2cc(C)ccc2C)cc1 | -10.2 | -3.3 | 1.06 | -4.6 | -12.6 | 1.1
Cc1c(N(C)C)nc2ccccc2c1N | -3.0 | 0.3 | 2.02 | 10.6 | -7.2 | 1
Cc1cc(C(=O)Nc2cccc(C(=O)O)c2)oc1C | 31.6 | 21.6 | 7.04* | -1.7 | 41.7 | 0.7
N#C/C(=N\Nc1ccccc1F)C(=N)N1CCCCC1 | 43.6 | 20.6 | 3.98* | 87.9 | 6.0 | 0.6
Cc1nnc(SCc2nnc(-c3ccccc3Br)o2)n1-c1ccccc1 | -4.1 | -8.3 | 0.98 | 8.0 | 12.4 | 1
O=C(COC(=O)c1ccc(O)cc1O)NC1CC1 | x | 2.2 | x | x | x | x
Cc1nc(-c2ccc(NC(=O)Cc3ccccc3)cc2)cs1 | x | 24.6 | x | x | x | x
O=C(Nc1cccc2ccccc12)c1ccc([N+](=O)[O-])s1 | -5.1 | 7.8 | 3.8* | -25.1 | 2.7 | 1.1
Cc1ccc(OC(=O)COc2ccccc2)c(-n2nc3ccccc3n2)c1 | -0.4 | 6.0 | 4.78* | 59.9 | 21.7 | 1
CC1(C)Cc2c(sc3nc(-c4cccs4)n(N)c(=O)c23)CO1 | 39.8 | 35.2 | 1.19 | 52.0 | 31.7 | 0.6
Cc1cc(C)nc(NC(=O)/C=C/c2cccs2)c1 | 40.7 | 30.6 | 1.61 | 45.7 | 4.8 | 0.6
CCCc1ccc(-c2cc(C(=O)NCCc3ccc(S(N)(=O)=O)cc3)c3ccccc3n2)cc1 | 64.2* | 57.9* | 1.79 | 65.0 | 38.3 | 0.4
COc1ccc2cnn(CCOc3ccccc3)c(=O)c2c1OC | 21.2 | 9.7 | 3.63* | 176.2* | 4.3 | 0.8
SMILES | FLuc inh counter | C8 TRAIL sens | NF-kB expr up | APP 5'UTR act | PPC-1+TRAIL kill | FLuc stim CS
CN(C)S(=O)(=O)c1cccc(C(=O)OCC(=O)NC2CCCc3ccccc32)c1 (stereo unspecified) | 56.9* | -4.6 | 0.97 | 1.7 | -3.1 | 0.4
COc1ccc2oc(C(=O)N3CCc4ccccc43)c(C)c2c1 | x | 82.0* | x | x | x | x
COc1ccc(OC)c(/C=C/C(=O)Nc2ccc3c(c2)CCC3)c1 | -4.7 | -27.7 | 1.09 | 8.0 | -4.6 | 1
CCc1c(C)c(C#N)c2nc3ccccc3n2c1-n1nc(C)cc1C | -4.1 | -4.1 | 1.16 | 20.1 | 15.1 | 1
C/C(=N\NC(=O)c1csc(C)c1C)c1ccco1 | 78.9* | 54.9* | 3.72* | 78.4 | 41.1 | 0.2
Cc1ccc(OC(=O)COc2ccccc2C)c(-n2nc3ccccc3n2)c1 | -0.2 | 7.1 | 3.8* | 91.3 | 12.9 | 1
O=C(O)c1cccc(-c2nc3ccccc3[nH]2)c1 | 48.4 | 46.4 | 1.73 | 14.6 | 22.1 | 0.5
CSc1ncccc1C(=O)Nc1ncc(C)s1 | x | -1.6 | x | x | x | x
CCC1CCCCN1C(=O)COC(=O)c1cncc(Br)c1 (stereo unspecified) | x | -6.5 | x | x | x | x
O=C(CN(c1cccc([N+](=O)[O-])c1)S(=O)(=O)c1ccccc1)NCc1cccnc1 | x | -20.3 | x | x | x | x
CCOC(=O)CC(=O)CSc1nc2c(cc1C#N)CCC2 | 15.1 | 7.8 | 1.33 | -8.1 | -14.2 | 0.8
Cc1csc(SCc2nnc(-c3ccccc3Br)o2)n1 | 19.7 | 7.4 | 5.44* | 185.3* | 4.9 | 0.8
COC(=O)CSc1ccc(-c2nc3ccc(C)cc3[nH]2)cn1 | 61.3* | 10.4 | 0.46 | 9.6 | 24.4 | 0.4
Cn1c(Cl)cnc1C1CC(=O)c2cc(Cl)ccc2O1 (stereo unspecified) | 0.0 | -10.6 | 4.66* | -26.6 | 17.9 | 1
Cc1ccc(NC(=O)c2noc3c2CCCCC3)cc1C | 15.9 | 16.9 | 4.86* | 237.3* | -8.4 | 0.8
CCOc1ccc(-c2nc(-c3ccccc3C)no2)cc1 | 54.4* | x | x | 77.7 | 38.7 | 0.5
COCn1c(COc2ccc3ccccc3c2)nc2ccccc21 | 59.8* | 39.5 | 3.91* | 96.1 | 23.9 | 0.4
COc1ccc(NC(=O)C(c2ccncc2)n2c(=O)c(-c3ccco3)nc3ccccc32)cc1 (stereo unspecified) | x | -3.9 | x | x | x | x
O=c1c2ccccc2cnn1-c1ccc2ccccc2c1 | 64.0* | 51.3* | 3.43* | 167.6* | 7.1 | 0.4
COc1ccc(C#Cc2cccc(-c3nc(C(=O)N4CCN(C)CC4)cc4c3[C@H](CCO)N(S(=O)C(C)(C)C)C4)c2)cc1OC (stereo partly specified) | x | -4.2 | x | x | x | x
Cc1csc(NC(=O)c2cncc(Br)c2)n1 | 50.0* | 17.6 | 3.34* | 131.5 | 21.5 | 0.5
